Here are results for three molecules from ChEMBL document CHEMBL2417369, “Synthesis and evaluation of heteroaryl substituted diazaspirocycles as scaffolds to probe the ATP-binding site of protein kinases” (Bioorg Med Chem, 2013).

Assay [1] addresses Vascular endothelial growth factor receptor 2 (Homo sapiens) (UniProt P35968). In words: Inhibition of KDR (unknown origin) at 30 uM by microfluidic mobility shift assay relative to control. In short, it runs like this: (§1)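 Single-point screen at 30 µM test compound across a 24-kinase panel in a microfluidic assay format. ATP was set near each enzyme's Km,[ATP]. […] The pan-AGC inhibitor H-89 served as an internal control on every assay plate.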

Assay [2] relates to Tyrosine-protein kinase ABL1 (Homo sapiens), P00519 [H396P]. In words: Inhibition of ABL H396P mutant (unknown origin) at 30 uM by microfluidic mobility shift assay relative to control. It counts as protein assay. In short, it runs like this: as §1
Assay [3] concerns the target T1, Serine/threonine-protein kinase BRSK1 (Homo sapiens) (UniProt Q8TDC3).
T1 sequence (whole entry): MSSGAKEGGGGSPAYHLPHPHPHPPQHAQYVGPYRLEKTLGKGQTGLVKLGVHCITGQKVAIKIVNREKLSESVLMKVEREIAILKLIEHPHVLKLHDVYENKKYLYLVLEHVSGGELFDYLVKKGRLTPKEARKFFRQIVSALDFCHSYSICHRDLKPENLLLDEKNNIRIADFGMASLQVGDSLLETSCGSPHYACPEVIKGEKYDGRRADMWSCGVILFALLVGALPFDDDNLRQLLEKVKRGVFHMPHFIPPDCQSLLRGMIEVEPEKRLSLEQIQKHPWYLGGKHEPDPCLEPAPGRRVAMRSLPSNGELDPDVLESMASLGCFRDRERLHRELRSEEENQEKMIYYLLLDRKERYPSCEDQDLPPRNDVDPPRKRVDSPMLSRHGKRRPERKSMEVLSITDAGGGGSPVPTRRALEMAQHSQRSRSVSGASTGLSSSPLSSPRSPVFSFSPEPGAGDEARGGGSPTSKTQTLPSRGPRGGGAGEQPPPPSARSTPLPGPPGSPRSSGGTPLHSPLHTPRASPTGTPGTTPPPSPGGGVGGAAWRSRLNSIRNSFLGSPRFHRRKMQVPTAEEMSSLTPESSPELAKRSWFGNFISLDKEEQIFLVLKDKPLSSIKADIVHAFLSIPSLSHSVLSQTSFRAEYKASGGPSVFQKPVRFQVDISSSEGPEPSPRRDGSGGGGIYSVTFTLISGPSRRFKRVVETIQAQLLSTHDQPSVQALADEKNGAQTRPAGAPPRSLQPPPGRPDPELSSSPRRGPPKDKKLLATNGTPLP
In words: Inhibition of BRSK1 (unknown origin) at 30 uM by microfluidic mobility shift assay relative to control. An outline of the steps:
as §1

Assay [4] has as its target T2, Calcium/calmodulin-dependent protein kinase type IV (Homo sapiens) (UniProt Q16566).
T2 sequence (whole entry): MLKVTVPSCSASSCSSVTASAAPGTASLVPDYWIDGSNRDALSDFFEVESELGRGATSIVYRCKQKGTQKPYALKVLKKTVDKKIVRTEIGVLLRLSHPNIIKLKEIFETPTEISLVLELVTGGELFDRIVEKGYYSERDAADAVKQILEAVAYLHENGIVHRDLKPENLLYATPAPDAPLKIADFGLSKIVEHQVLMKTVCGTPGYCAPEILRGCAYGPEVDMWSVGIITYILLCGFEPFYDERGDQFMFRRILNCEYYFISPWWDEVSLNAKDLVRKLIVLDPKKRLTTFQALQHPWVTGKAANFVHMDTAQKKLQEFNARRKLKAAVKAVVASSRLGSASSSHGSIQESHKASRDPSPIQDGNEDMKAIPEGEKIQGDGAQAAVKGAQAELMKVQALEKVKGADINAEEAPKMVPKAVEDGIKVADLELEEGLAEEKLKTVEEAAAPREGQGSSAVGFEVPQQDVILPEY
In words: Inhibition of CAMK4 (unknown origin) at 30 uM by microfluidic mobility shift assay relative to control. In short, it runs like this:
as §1

Assay [5] addresses Rho-associated protein kinase 2 (Homo sapiens) (UniProt O75116). In words: Inhibition of ROCK2 (unknown origin) at 30 uM by microfluidic mobility shift assay relative to control. An outline of the steps: (§2)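 Single-point screen against a 24-kinase panel in a commercial microfluidic assay format. Compounds were tested at 30 µM, with ATP at approximately the Km,[ATP] of each enzyme. H-89 was included on each assay plate as an internal control.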

Assay [6] is filed under the species Homo sapiens. In words: Inhibition of PKGalpha (unknown origin) at 30 uM by microfluidic mobility shift assay relative to control. In short, it runs like this: as §2
The target of assay [7] is Ribosomal protein S6 kinase alpha-4 (Homo sapiens) (UniProt O75676). In words: Inhibition of MSK2 (unknown origin) at 30 uM by microfluidic mobility shift assay relative to control. An outline of the steps:
as §1

Assay [8] concerns the target RAC-gamma serine/threonine-protein kinase (Homo sapiens) (UniProt Q9Y243). In words: Inhibition of AKT3 (unknown origin) at 30 uM by microfluidic mobility shift assay relative to control. In short, it runs like this: as §1
Assay [9] concerns the target T3, Aurora kinase C (Homo sapiens) (UniProt Q9UQB9).
T3 sequence (whole entry): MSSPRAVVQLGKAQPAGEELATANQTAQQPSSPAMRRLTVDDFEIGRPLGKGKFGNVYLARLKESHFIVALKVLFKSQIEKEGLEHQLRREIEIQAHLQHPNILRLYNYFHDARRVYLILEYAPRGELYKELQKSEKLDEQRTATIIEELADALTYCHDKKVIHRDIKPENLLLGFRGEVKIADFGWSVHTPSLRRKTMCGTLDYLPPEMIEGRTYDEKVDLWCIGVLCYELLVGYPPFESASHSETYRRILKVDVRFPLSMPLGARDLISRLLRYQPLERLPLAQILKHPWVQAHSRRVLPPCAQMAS
In words: Inhibition of AURC (unknown origin) at 30 uM by microfluidic mobility shift assay relative to control. An outline of the steps: as §1

For assay [10], the target named is Mitogen-activated protein kinase kinase kinase kinase 4 (Homo sapiens) (UniProt O95819). In words: Inhibition of HGK (unknown origin) at 30 uM by microfluidic mobility shift assay relative to control. An outline of the steps: as §1
Mitogen-activated protein kinase kinase kinase kinase 4 (Homo sapiens), sequence (O95819 2-1239 limits assumed): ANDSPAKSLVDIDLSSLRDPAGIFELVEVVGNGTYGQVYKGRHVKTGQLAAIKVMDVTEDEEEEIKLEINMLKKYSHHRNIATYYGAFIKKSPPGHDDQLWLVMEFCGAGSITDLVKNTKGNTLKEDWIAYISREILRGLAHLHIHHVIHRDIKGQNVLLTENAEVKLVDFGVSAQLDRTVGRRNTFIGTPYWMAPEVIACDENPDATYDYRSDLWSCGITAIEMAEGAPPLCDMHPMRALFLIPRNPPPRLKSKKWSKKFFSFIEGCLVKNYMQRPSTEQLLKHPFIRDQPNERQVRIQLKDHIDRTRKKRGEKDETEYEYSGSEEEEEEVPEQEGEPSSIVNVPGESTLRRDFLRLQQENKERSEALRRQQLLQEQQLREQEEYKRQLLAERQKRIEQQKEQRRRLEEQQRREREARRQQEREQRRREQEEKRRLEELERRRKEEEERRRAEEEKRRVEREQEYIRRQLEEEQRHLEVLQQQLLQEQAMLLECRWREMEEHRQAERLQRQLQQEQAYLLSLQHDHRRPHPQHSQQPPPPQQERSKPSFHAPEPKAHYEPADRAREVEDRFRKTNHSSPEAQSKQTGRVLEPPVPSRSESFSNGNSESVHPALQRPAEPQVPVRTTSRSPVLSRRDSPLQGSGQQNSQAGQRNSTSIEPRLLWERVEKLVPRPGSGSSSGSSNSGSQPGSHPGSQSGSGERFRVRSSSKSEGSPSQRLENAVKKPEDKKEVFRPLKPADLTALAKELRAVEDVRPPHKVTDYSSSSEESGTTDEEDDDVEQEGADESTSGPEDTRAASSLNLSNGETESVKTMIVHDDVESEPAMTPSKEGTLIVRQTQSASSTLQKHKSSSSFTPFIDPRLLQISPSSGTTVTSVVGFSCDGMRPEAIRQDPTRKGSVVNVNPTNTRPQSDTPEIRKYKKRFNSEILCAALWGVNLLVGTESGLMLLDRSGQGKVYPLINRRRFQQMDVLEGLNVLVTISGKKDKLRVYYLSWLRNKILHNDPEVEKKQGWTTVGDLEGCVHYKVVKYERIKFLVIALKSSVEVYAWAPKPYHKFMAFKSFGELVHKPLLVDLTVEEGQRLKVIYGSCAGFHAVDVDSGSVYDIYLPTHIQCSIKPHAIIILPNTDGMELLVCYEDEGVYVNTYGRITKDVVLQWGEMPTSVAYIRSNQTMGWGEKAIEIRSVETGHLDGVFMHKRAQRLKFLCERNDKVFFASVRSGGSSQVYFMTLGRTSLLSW
For assay [11], the target named is Calcium/calmodulin-dependent protein kinase type II subunit gamma (Homo sapiens) (UniProt Q13555). In words: Inhibition of CAMK2gamma (unknown origin) at 30 uM by microfluidic mobility shift assay relative to control.
Calcium/calmodulin-dependent protein kinase type II subunit gamma (Homo sapiens), sequence (Q13555 whole entry, looked up): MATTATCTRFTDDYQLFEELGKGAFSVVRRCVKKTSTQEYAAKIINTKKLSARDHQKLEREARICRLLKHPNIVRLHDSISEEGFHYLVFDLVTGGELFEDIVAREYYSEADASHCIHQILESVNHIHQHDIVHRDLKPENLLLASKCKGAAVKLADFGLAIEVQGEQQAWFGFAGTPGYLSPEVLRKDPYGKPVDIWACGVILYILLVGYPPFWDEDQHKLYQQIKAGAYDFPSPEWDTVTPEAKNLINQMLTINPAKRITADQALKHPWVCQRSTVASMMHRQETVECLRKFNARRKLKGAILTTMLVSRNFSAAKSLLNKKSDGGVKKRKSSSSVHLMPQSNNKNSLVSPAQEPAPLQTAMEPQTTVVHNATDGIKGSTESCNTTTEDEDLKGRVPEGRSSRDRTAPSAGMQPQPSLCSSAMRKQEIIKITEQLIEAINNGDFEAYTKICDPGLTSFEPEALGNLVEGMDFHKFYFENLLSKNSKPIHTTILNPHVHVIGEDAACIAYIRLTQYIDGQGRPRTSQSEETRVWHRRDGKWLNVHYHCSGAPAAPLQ

Rho-associated protein kinase 2 (Homo sapiens), sequence (O75116 whole entry, looked up): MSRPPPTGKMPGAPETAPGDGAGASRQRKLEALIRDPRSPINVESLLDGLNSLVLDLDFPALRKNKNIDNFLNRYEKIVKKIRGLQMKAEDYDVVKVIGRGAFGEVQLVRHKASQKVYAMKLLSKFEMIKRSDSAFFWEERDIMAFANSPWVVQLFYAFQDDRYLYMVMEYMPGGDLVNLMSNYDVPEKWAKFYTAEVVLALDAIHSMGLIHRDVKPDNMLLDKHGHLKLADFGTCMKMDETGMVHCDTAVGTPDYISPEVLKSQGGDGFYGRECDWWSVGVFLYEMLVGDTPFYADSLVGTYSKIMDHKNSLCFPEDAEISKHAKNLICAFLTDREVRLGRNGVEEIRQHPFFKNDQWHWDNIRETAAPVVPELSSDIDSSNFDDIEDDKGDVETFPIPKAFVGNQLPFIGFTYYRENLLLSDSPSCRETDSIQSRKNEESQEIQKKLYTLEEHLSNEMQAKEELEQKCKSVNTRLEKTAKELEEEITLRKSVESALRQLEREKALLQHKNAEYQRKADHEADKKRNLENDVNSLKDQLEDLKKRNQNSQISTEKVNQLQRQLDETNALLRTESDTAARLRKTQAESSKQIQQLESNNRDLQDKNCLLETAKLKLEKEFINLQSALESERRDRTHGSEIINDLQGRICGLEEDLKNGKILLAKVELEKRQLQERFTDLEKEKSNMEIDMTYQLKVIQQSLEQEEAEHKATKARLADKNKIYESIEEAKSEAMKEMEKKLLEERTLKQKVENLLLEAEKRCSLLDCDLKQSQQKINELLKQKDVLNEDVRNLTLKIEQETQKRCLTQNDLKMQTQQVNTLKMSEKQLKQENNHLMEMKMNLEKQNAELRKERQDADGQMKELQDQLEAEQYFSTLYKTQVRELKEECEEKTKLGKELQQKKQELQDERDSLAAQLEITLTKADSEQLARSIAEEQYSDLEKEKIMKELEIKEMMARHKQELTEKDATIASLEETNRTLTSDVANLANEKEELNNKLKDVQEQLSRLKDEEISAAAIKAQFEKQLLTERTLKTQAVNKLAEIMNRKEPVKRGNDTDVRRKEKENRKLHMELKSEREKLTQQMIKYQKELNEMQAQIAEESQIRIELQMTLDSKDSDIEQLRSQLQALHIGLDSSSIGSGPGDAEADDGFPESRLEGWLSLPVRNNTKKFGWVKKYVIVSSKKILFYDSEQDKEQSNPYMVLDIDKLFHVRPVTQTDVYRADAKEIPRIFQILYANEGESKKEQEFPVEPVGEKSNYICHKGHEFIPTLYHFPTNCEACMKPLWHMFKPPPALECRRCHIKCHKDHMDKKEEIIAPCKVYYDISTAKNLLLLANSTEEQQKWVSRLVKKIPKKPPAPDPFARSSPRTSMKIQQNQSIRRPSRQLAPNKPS
Vascular endothelial growth factor receptor 2 (Homo sapiens), sequence (P35968 whole entry): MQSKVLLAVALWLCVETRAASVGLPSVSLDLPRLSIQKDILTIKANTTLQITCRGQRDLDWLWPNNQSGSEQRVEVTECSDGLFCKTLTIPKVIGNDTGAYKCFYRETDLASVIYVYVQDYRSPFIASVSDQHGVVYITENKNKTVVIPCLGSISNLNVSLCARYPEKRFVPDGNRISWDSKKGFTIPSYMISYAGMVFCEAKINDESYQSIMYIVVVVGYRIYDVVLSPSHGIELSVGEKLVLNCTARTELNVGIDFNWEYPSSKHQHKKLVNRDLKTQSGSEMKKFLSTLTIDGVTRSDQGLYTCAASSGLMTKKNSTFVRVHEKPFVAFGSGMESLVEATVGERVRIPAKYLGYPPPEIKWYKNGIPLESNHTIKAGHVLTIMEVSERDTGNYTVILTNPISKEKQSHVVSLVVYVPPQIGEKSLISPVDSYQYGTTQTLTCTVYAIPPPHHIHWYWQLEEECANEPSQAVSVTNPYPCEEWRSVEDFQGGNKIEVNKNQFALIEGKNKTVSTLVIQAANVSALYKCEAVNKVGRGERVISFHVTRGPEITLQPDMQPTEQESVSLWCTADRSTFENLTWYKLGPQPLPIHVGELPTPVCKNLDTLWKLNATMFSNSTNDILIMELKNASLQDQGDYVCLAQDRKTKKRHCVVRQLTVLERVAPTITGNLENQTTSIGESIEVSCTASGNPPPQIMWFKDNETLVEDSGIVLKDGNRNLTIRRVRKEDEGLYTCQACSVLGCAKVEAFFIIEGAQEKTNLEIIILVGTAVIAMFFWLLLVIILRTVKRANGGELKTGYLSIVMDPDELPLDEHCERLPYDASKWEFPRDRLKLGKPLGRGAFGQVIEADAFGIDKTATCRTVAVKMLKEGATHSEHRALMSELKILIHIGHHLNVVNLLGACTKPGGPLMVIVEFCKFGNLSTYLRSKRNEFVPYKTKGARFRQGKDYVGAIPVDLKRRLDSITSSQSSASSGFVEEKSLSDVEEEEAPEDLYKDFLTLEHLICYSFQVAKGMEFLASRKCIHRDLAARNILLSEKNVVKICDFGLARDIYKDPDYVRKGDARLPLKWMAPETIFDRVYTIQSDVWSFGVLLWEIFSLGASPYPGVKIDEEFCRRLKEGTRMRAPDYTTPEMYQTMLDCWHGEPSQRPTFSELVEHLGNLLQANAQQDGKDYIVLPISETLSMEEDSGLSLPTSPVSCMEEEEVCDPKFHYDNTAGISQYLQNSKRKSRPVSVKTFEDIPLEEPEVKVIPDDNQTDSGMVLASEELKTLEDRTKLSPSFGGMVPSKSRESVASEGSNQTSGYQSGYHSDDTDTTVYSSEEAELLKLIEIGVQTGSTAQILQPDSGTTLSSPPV
RAC-gamma serine/threonine-protein kinase (Homo sapiens), sequence (Q9Y243 whole entry): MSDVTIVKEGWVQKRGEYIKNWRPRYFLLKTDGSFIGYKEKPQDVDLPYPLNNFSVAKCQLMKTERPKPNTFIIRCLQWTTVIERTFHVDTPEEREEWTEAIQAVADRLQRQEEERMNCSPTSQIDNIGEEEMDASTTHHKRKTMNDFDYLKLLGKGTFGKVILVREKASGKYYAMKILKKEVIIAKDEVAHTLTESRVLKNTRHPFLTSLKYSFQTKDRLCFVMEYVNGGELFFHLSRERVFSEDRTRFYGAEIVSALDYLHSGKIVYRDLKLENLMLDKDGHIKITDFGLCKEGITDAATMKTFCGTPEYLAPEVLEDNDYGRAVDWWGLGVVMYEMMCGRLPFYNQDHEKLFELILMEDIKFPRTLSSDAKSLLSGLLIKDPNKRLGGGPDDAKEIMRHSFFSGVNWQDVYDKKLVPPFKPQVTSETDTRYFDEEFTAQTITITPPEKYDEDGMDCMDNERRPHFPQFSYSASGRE

The term inhibition denotes the relative decrease from the control value, in per cent. `c1ccc(C2CCNC3(CCN(c4ncnc5[nH]cnc45)CC3)C2)cc1` (racemic): the inhibition in assay [1] stood at 35%; in assay [2] it was 42%; in assay [3] it was 13%; in [4] it was 18%; in [5] it was 99%; in assay [6], 99%. In addition, the inhibition in assay [7] is 94%; in assay [8], 96%; in assay [9], 54%; in assay [10], 7%; in assay [11], 18%.

Regarding `c1ccc(CC2CCC3(CCN(c4ncnc5[nH]cnc45)CC3)NC2)cc1` (racemic), the inhibition is 31% in assay [1]; 28% in assay [2]; 10% in assay [3]; 18% in [4]; 78% in [5]; 86% in assay [6]. Moreover, the inhibition came to 52% in [7]; 69% in assay [8]; 61% in assay [9]; 5% in assay [10]; 17% in [11].

For `c1ccc(CC2CCNC3(CCN(c4ncnc5[nH]cnc45)CC3)C2)cc1` (racemic), the inhibition in assay [1] was determined as 11%; in [2], 15%; in assay [3] it was 16%; in [4], 14%; in assay [5], 98%; in assay [6], 99%. The inhibition in assay [7] was found to be 100%; in assay [8], 101%; in assay [9], 46%; in assay [10], 2%; in [11], 17%.
